In article PMC3026963 (The Biochemical journal, 2010):

Assays:
CK2α catalytic subunit = CK2α catalytic subunit (Homo sapiens, UniProt P68400); test: In vitro phosphorylation assay of CK2α with peptide substrate RRRADDSDDDDD; type: biochemical
Procedure, shortened: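 Activity is expressed as % of no-peptide control, as the mean of at least three independent experiments. Full-length murine NBD1ΔF508 (389–673) tests were run at 350 μM ATP.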

CK2 holoenzyme = CK2 holoenzyme activity towards protein and peptide substrates; type: biochemical, human; settings: results not shown
Procedure, shortened: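 Recombinant human CK2α and CK2β expressed in E. coli; holoenzyme formed by pre-incubating CK2α with 10-fold molar excess of CK2β. Radiolabel incorporation was measured; at least three independent experiments were averaged.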

CK2α catalytic subunit, sequence (P68400 whole entry): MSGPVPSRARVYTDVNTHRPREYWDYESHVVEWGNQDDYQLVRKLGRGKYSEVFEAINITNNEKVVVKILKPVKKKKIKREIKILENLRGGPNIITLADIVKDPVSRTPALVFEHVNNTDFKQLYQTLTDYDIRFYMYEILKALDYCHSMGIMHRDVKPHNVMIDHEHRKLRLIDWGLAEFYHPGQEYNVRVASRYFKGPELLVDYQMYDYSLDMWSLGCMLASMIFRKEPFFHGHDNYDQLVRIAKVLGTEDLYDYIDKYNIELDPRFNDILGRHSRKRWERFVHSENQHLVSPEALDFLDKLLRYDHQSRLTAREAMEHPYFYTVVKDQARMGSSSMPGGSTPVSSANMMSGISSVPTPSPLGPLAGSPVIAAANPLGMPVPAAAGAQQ

B1: NBD1ΔF508: purified ΔF508 mutated recombinant murine NBD1 (nucleotide-binding domain 1 of CFTR; sequence 389–673) (protein)
chain: TTGIIMENVTAFWEEGFGELLEKVQQSNGDRKHSSDENNVSFSHLCLVGNPVLKNINLNIEKGEMLAITGSTGSGKTSLLMLILGELEASEGIIKHSGRVSFCSQFSWIMPGTIKENIIGVSYDEYRYKSVVKACQLQQDITKFAEQDNTVLGEGGVTLSGGQRARISLARAVYKDADLYLLDSPFGYLDVFTEEQVFESCVCKLMANKTRILVTSKMEHLRKADKILILHQGSSYFYGTFSELQSLRPDFSSKLMGYDTFDQFTEERRSSILTETLRRFSVDD
- effect on inhibition of CK2α by the ΔF508 peptide (CK2α catalytic subunit; 50 μM NBD1ΔF508, 350 μM ATP): abrogates the inhibitory efficacy of the ΔF508 peptide
- inhibition of CK2α by the full-length protein (CK2α catalytic subunit; concentration raised up to 20 μM, results not shown): no significant inhibition
- effect on CK2 holoenzyme (CK2 holoenzyme): no appreciable effect
